Data as given in the RNAGym collection of RNA variant scans (doi:10.1101/gad.245936.114).
This sample holds only a part of the variants without activity.

B1: tRNA (parent)
chain: CUCUCGGUAGCCAAGUUGGUUUAAGGCGCAAGACUUUAAUUUAUCACUACGAAAUCUUGAGAUCGGGCGUUCGACUCGCCCCCGGGAGAUUUUUUCCUCGAGCAA

Variants of: B1
Assay: nonsense suppression (GFP-seq) (ratio to wild type); higher = more function; SUP4oc tRNA, yeast GFP reporter sort-seq
Outline: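 Yeast were grown in raffinose/galactose medium with 80 mg/L adenine, each strain bearing a genome-integrated ochre-suppressor tRNA variant from a ~3% random-mutation library, a galactose-driven GFP ochre reporter, and RFP. After sorting into GFP/RFP bins, every bin was sequenced on an Illumina platform at phred ≥30. The GFPSEQ value, a measure of nonsense suppression, is the weighted bin median GFP/RFP relative to the unmutated parent tRNA, using each variant's estimated cell share per bin as the weight. Only variants with ≥100 reads and ≥30 cells were included.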

Variant	nonsense suppression
CUCUCGGUAGCCAAGUUGGCUCAAGGCGCAAGACUUUAAUUUAUCACUACGAAAUCUUGAGAUCGGGCGUUCGACUCGCCCCCGGGAGAUUUUUUCCUCGAGCAA	0.814
UUCUCGCUAGCCAAGUUGGUUUAAGGCGCAAGACUUUAAUUUAUCACUACGAAAUCUUGAGAUCGGGCCUUCGACUCGCCCCCGCGAGAUUUUUUCCUCGAGCAA	≤ 0.026
CUCUCGGUAGCCAUGUUGGUUUACGGCGCAAGACUUUAAUUUAUCACUACGAAAUCUUGAGAUCGGGCGUUCGACUCGCCCCCGGGAGAUUUUUUCCUCGAGCAA	0.0284
CUCUCGGUAGCCAAGUAUGUUUAAGGCGCAAGACUUUAAUUUAUCACUACGAAAUCUUGAGAUCGGGCGUUCGACUCGCCCCCGGGAGAUUUUUUCCUCGAGCAA	≤ 0.026
CUCUCGGUAGCCAAGUUGGUUUAAGGCGCAAGACUUUAAUUUAUCACUACGAAAUCUUGACAUCGGGCGUUCGACUCGCCGCCGGGAGAUUUUUUCCUCGAGCAA	0.248
CUCUCGGUAGCCAAGUUGGUUUAAGGCGCAAGACUUUAAUUUAUCACUACGAAAUCUUGGGAUCGGGCGUUCGACUCGCCCACGGGAGAUUUUUUCCUCGAGCAA	0.0331
CUCUCGGUAGCCAAGUUGGUUUAAGGCGCAAGACUUUAAUUUAUCACUACGAAAUCUUGAGAUCGGGCGUGCGACUAGUCCCCGGGUGAUUUUUUCCUCGAGCAA	≤ 0.026
CUCUCGGUAGCCAAGUUGGUUUAAGGCGCGAGACUUUAAUUUAUCACUACGAAAUCUUGAGAUCGGGCGUUCGACUCGCCCCCGCGAGAUUUUUUCCUCGAGCAA	≤ 0.026
CUCUCGGUUGCCAAGUUGGUUUAAGGCGCAAGACUUUAAUUUAUCACUACGAAAUCUUGAGAUCGGGCGUUCGGCUCGCCCCCGGGAGAUUUUUUCCUCGAGCAA	0.0977
AUCUCGGUAGCCAAGUUGGUUUAAGGCGCAAGACUUUAAUUUAUCACUACGAAAUCUUGAGAUCGGGCGUUCGACUCGCCCCCGUGAGAUUUUUUCCUCGAGCAA	0.03
CUCUCGGUAGCCAAGUUGGUGUAAGGCGCAAGACUUUAAUUUAUCACUACGAAAUCUUGAGAUCGGUCGUACGACUCGCCCCCGGGAGAUUUUUUCCUCGAGCAA	≤ 0.026
CUAUCGGUAGCCAAGUUGGUUUAAGGCGCAAGACUUUAAUUUAUCACUACGAAAUCUUGAGAUCGGGCGUUCGACUCGCCCCCGGGAGGUUUUUUCCUCGAGCAA	≤ 0.026
CUCUCGGUAGCCAAGUUGGUUCAAGGCGCAAGACUUUAAUUUAUCACUACGAAAUCUUGCAAUCGGGCGUUCGACUCGCCCCCGGGAGAUUUUUUCCUCGAGCAA	0.176
CUCUCGGUAGCCUAGUUGGUUUAAGGCGCAAGACUUUAAUUUAUCACUACGAAAUCUUGAGAUCGGGCGUUCGACUCGCCCCCGAGAGAUUUUUUCCUCGAGCAA	1.2
CUCUCGGUAGCCAAGUUGGUUUAAGGCGCUAGACUUUAAUUUAUCACUACGAAAUCUUGAGGUCGGGCGUUCGACUCGCCGCCGGGAGAUUUUUUCCUCGAGCAA	≤ 0.026
CUCUCGGUAGCCAAGUUGGUUUAAGGCGCAAGACUUUAAUUUAUCACUACGAAGUCUUGAGAUCGGGCGUUCAACUCGCCCCCGGGAGAUUUUUUCCUCGAGCAA	0.122
CUCUCGGUAGCCAAGUUGGUGCAAGGCGCAAGACUUUAAUUUAUCACUACGAAAUCUUGAGAUCGGGCGUUCGACUCGCCCCCGGGAGAUUUUUUCCUCGAGCAA	1.09
CUCUCGGUAGCCCAGUUGGUUUAAGGCGCAAGACUUUAAUUUAUCACUACGAAAUCUUGAGACCGGGCGUUCGACUCGCCCCCGGGAGAUUUUUUCCUCGAGCAA	0.848
CUCUCGGUAGCCGAGUUGGUUUAAGGCGAAAGACUUUAAUUUAUCACUACGAAAUCUUGAGAUCGGGCGUUCGACUCGCCCCCGGGAGAUUUUUUCCUCGAGCAA	0.03
CUUUCGGUAGCCAAGUUGGUUUAAGGCGCAAGUCUUUAAUUUAUCACUACGAAAUCUUGAGAUCGGGCGUUCGACUCGCCCCCGGGAGAUUUUUUCCUCGAGCAA	0.027
CUCUCGGUAGCCAAGUUGGUUUAAGGCGUAAGACUUUAAUUUAUCACUACGAAAUCAUGAGAGCGGGCGUUCGACUCGCCCCCGGGAGAUUUUUUCCUCGAGCAA	≤ 0.026
CUCUCGGUGGCCAAGUUGGUUUAAGGCGCAAGACUUUAAUUUAUCACUACGAAAUCUUGAGAUCGGGCGUUCGAUUCGCCCCCGGGAGAUUUUUUCCUCGAGCAA	1.17
CUCUCGGUAGCCAAGCUGGUUUAAGGCGCAAGACUUUAAUUUAUCACUACGAAAUCUUGAGAUCGGGCGUUCGACUCGCCCCGGGAGGAUUUUUUCCUCGAGCAA	≤ 0.026
CUCACGGUAGCCAAGUUGGUUUAAGGCGCAAGACUUUAAUUUAUCACUACGAAAUCUUGAUAUCGGGCGUUCGACUCGCCCCCGGGAGAUUUUUUCCUCGAGCAA	0.194
CUCUCGGUAGCCAAGUUGGUUUAAGGCGCAAGACUUUAAUUUAUCACUACGAAAUCUUGAGAUCGGGCGUUCGACUUGCCCCAGGGAGAUUUUUUCCUCGAGCAA	≤ 0.026
CUCUCGGUAGCCAAGUUAGUGUAAGGCGCAAGAUUUUAAUUUAUCACUACGAAAUCUUGAGAUCGGGCGUUCGACUCGCCCCCGGGAGAUUUUUUCCUCGAGCAA	≤ 0.026
CUCUCGGUAGCCUAGUUGGUUUAAGGCGCAUGACUUUAAUUUAUCACUACGAAAUCUUGAGAUCGGGCGUUCGACUCGCCCCCGGGAGAUUUUUUCCUCGAGCAA	0.193
